Laboratory results from PubChem BioAssay AID1885 (Broad Institute, 2009).
Where “and” joins values, the source holds several entries; their conditions need not be identical. Identical values can stand only once. Hit rate of the full screen: of about 300,000 compounds, about 4,400 (1.5%) were called active.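 How the source made its calls: active means mean inhibition across valid replicates above about 55% (limit read from the data); inconclusive means mean below that limit but half or more replicates reach it; inactive means mean below it, under half of replicates reach it.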 Only a selection was taken, and actives are over-represented in it overall. Some compounds were tested as several samples or in several runs, with calls that do not always agree.

Assay: Trypanosoma cruzi replication blockers in host cells – luminescence, NIH3T3 host cells, primary screen (AID 1885);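 further: signal also drops with host cell toxicity which is not excluded here; 0% = plate median of DMSO wells and 100% = zero luminescence signal; higher percent means less beta-gal luminescence so fewer parasites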
Settings: T. cruzi beta-gal in NIH3T3, luminescence, 90 h; stronger effect = higher value; concentration not given here
Procedure, shortened: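 Incubation – ≥90 h infection period, 3 h prior cell attachment · System – NIH/3T3 fibroblasts plus reporter T. cruzi · Doses – compound pinned at 50 nL/well, DMSO · Read-out basis – percent inhibition of parasite-derived β-gal signal · Signal – luminescent β-galactosidase signal after 60 min lysis · Also added – 5000 T. cruzi trypomastigotes/well · Medium – Low-serum DMEM with 2% FBS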

SMILES | inhibition
CN1CCN(/N=C/c2ccc(-c3ccc([N+](=O)[O-])cc3)o2)CC1 | 59.9% (active)
NC(=O)Cc1nc2scc(-c3ccc(Cl)cc3)c2c(=O)[nH]1 | -9.75% (inactive)
O=S(=O)(Nc1cccc(-c2ccc(N3CCOCC3)nn2)c1)c1ccc(Cl)c(Cl)c1 | -4.53% (inactive)
CC(C)Oc1c(Br)cc(Br)cc1/C=N/NC(N)=S | 66.9% (active)
CC1CCC2CCCCC2N1C(=O)c1cc([N+](=O)[O-])cc([N+](=O)[O-])c1 (configuration not stated) | 56% (active)
COCCCNC(=O)/C=C/c1ccc(OCc2c(F)cccc2Cl)cc1 | 19% (inactive)
O=C(Nc1ccc(S(=O)(=O)N2CCCC2)cc1Cl)C1=COCCO1 | -14.4% (inactive)
CCc1cc(C(N)=O)c(NC(=O)c2ccc(OC)cc2)s1 | 15.5% (inactive)
S=C(NCc1ccc(Cl)cc1)NC1CCCCC1 | 10.1% (inactive)
OCC1(Cc2ccccc2)CCN(Cc2cc3ccccc3o2)CC1 | 16.6% (inactive)
Cc1ccc(NC(=O)CSc2cccc3cccnc23)c(C)c1 | 26.2% (inactive)
C=CCc1cc(C)ccc1OCCCn1ccnc1 | 36.6% (inactive)
Cc1ccc(C(=O)C[n+]2cc(-c3ccccc3)n3c2CCCCC3)cc1 | 45.3% (inactive) and 65.4% (active)
Cc1cccc(Nc2nc(-c3ccccc3)cs2)n1 | 18.7% (inactive)
CCCCCCCN=C(C)c1ccccc1O | 2.33% (inactive)
CCCCCOc1ccc(CSC2=NCCN2)cc1[N+](=O)[O-] | 59.6% (active)
CCOc1ccc(-c2cc(C(=O)N/N=C/c3ccc(O)cc3)c3ccccc3n2)cc1 | 18.7% (inactive)
CC1CCCCN1S(=O)(=O)c1ccc(S(=O)(=O)N(CC(=O)Nc2ccccc2)Cc2cccs2)cc1 (configuration not stated) | 57.2% (active)
NC(=O)Cn1nc([N+](=O)[O-])nc1Oc1ccc(Br)cc1 | 88.1% (active)
COc1cc(N)c(Cl)cc1C(=O)OCC(=O)c1ccc2c(c1)NC(=O)CO2 | -2.39% (inactive)
c1ccc2c(C[n+]3csc4ccccc43)cccc2c1 | 59.8% (active)
COc1ccccc1OCC(=O)Nc1ccccc1C(=O)NC1CC1 | -5.39% (inactive)
Cc1ccc(NC(=O)Nc2cccc(C(F)(F)F)c2)nc1 | 11.1% (inactive)

SMILES | inhibition
COc1cccc(OC)c1C(=O)Nc1sc2c(c1C(N)=O)CCCC2 | 9.96% (inactive)
O=C(Nc1cc(-c2nc3ncccc3o2)ccc1Cl)c1ccco1 | -11% (inactive)
O=C(NCc1ccccc1)C1=C[C@@H](c2ccc(C(F)(F)F)cc2)C[C@@H](OCc2ccc(CO)cc2)O1 | 63% (active)
CN(c1ccccc1)S(=O)(=O)c1cccc(C(=O)NNC(=O)c2ccncc2)c1 | 5.43% (inactive)
COc1ccc(N(CC(=O)Nc2cccc3ccccc23)S(C)(=O)=O)c(OC)c1 | -7.06% (inactive)
Cc1cccc(NC(=O)c2sc(-c3ccccc3)nc2-c2ccc([N+](=O)[O-])cc2)c1 | 55.5% (active)
Cc1nc(N2CCOCC2)c2c(C)c(C(=O)Nc3ccc(C(F)(F)F)cc3)sc2n1 | 68% (active)
O=C(O)c1ccccc1NC(=O)c1ccccc1-c1ccccc1C(=O)O | -1.15% (inactive)
CCN(Cc1ccccc1)S(=O)(=O)c1cc2c3c(c1)CCN3C(=O)CC2 | -1.06% (inactive)
OC(COc1cccc2ccccc12)CN1CCN(c2ccccn2)CC1 (configuration not stated) | -13.7% (inactive)
Clc1ccc(Nc2nc(-c3cccs3)cs2)nc1 | 42.7% (inactive)
COc1ccc(-c2c(NC(=O)c3ccco3)oc3ccc(Cl)cc3c2=O)cc1 | -16.1% (inactive)
COC(=O)C(C(=O)Nc1cccc(Cl)c1C)C1CCCC1 (configuration not stated) | -20.2% (inactive)
COc1ccc(CNC(=O)CCCn2nc(C)c([N+](=O)[O-])c2C)cc1 | -2.92% (inactive)
O=C(O)C1C2C=CC(C2)C1C(=O)NCc1ccccc1 (configuration not stated) | -11.6% (inactive)
CCOc1ccc2nc(N(CCN(C)C)C(=O)c3ccc4ccccc4c3)sc2c1 | 26.5% (inactive)
O=C(NCc1ccc(Cl)cc1)C(=O)NCC1CCCN1S(=O)(=O)c1cccs1 (configuration not stated) | 12.8% (inactive)
COc1ccc(-c2ccc(Nc3ccc(S(=O)(=O)N4CCCC4)cc3)nn2)cc1OC | 14.2% (inactive)
CC(C)(C)N1C(=O)[C@H]2[C@@H](c3ccc(Br)cc3)N3C(=O)N(c4cccc(Cl)c4)C(=O)[C@@]3(C)[C@H]2C1=O | -6.33% (inactive)
Cc1ccc(C(C)(C)C)c(OCCCCN2CCCC2)c1 | 27.7% (inactive)
N#C/C(=C\C1=C(N2CCOCC2)C(=C\c2ccccc2)/CC1)C(=O)Nc1ccccc1F | 57.8% (active)
Cc1ccc(-c2nn(-c3ccccc3)cc2/C=N/NC(=O)c2ccc3c(c2)OCO3)cc1 | 28% (inactive)
O=C(CSc1ncccn1)NCCc1ccccc1 | -13.3% (inactive)

SMILES | inhibition
CN(C)CCN(C(=O)C1CCCCC1)c1nc2cc3c(cc2s1)OCO3 | 28.7% (inactive)
O=C(N/N=C/c1sc(N2CCCCC2)nc1-c1cccs1)c1cccnc1 | 65% (active)
O=C(Nc1ncc([N+](=O)[O-])s1)C1COc2ccccc2O1 (configuration not stated) | -1.76% (inactive)
COc1cc(C(=O)NCC(=O)NCCSc2ccc(Br)cc2)cc(OC)c1OC | -6.77% (inactive)
COc1ccc(C)cc1S(=O)(=O)Nc1cc2c3c(c1)CCC(=O)N3CCC2 | -2.17% (inactive)
Cc1cc(/C=N/NC(=O)c2cccnc2)c(C)n1CC(C)C | -5.46% (inactive)
COc1ccccc1OCC(O)CN1CCOCC1 (configuration not stated) | 1.66% (inactive)
O=C(COC(=O)c1ncc(Cl)c(Cl)c1Cl)NC1CCS(=O)(=O)C1 (configuration not stated) | -20.7% (inactive)
Cc1cc2c(C)nc(N/N=C/c3ccccc3)nc2o1 | 22.4% (inactive)
c1ccc(CCc2nc(-c3ccncc3)no2)cc1 | -6.81% (inactive)
NC(=S)N/N=C/c1coc2cc(Cl)ccc2c1=O | -10.9% (inactive)
COc1cccc(NC(=O)CN(C)C(=O)CSCc2nc3scc(-c4cccs4)c3c(=O)[nH]2)c1 | -4.78% (inactive)
CC(C)CN(C(=O)Cn1c(=O)cnc2ccccc21)C1CCS(=O)(=O)C1 (configuration not stated) | 11% (inactive)
CCc1nc(NCCO)c(C#N)c2c1CCCC2 | -15% (inactive)
COc1ccc(Cl)cc1NC(=O)CN(C)C(=O)c1cc2ccccc2cc1OC | 12.8% (inactive)
COc1ccc(CCNC(=O)C(=O)NCC2CCCN2S(=O)(=O)c2cccs2)cc1OC (configuration not stated) | 17.5% (inactive)
COc1ccc(N2CC(NS(=O)(=O)c3ccc4ccccc4c3)CC2=O)cc1 (configuration not stated) | -4.61% (inactive)
O=C(CNC(=O)c1ccccc1Br)NCCSc1ccc(Br)cc1 | -2.64% (inactive)
CCOc1ccc(NC(=O)CCC(=O)N/N=C/c2ccc([N+](=O)[O-])s2)cc1 | 50.6% (inactive)
COc1cccc2sc(N(CCCN(C)C)C(=O)CCS(=O)(=O)c3ccccc3)nc12 | -2.98% (inactive)
C/C(=N\NC(=O)Cc1ccc(Cl)cc1)c1ccccn1 | 64.9% (active)
CCCNC(=O)c1c(Cl)cnn1-c1ccc(C)cc1 | -28% (inactive)
CC(=O)c1nc2ccccc2n1Cc1ccccc1 | 8% (inactive)

SMILES | inhibition
O=C(Nc1ccccc1Cl)Nc1cccc2cccnc12 | 3.14% (inactive)
Cc1cccc(C(=O)NCCCN(C)CCCNC(=O)c2cccc(C)c2)c1 | 66.4% (active)
CCN(C(=O)COC(=O)C1CCN(S(=O)(=O)c2ccc(C)c(C)c2)CC1)C1CCS(=O)(=O)C1 (configuration not stated) | -2.19% (inactive)
Cc1ccc(NS(=O)(=O)c2ccc3c(c2)NC(=O)CO3)cc1 | 5.83% (inactive)
Cc1ccc(S(=O)(=O)NCCC(=O)NNC(=O)C2COc3ccccc3O2)cc1 (configuration not stated) | 1.4% (inactive)
Cc1ccc(S(=O)(=O)NCCN2CCOCC2)cc1C | 1.47% (inactive)
CCSc1nc2sc3c(c2c(=O)n1-c1ccc(C)cc1)CCN(C)C3 | 21.6% (inactive)
COC(=O)c1cc(S(=O)(=O)N2CCN(c3cc(C)ccc3C)CC2)c[nH]1 | 0.9% (inactive)
O=C1c2ccccc2C(=O)N1CC1c2ccccc2CCN1S(=O)(=O)c1ccccc1 (configuration not stated) | -2.22% (inactive)
O=C(CN1CCCCCC1)Nc1ccc(S(=O)(=O)N2CCCCC2)cc1 | -0.319% (inactive)
O=C(Nc1ccc(N2CCCCC2)cc1)c1cc(S(=O)(=O)N2CCOCC2)ccc1F | 22.8% (inactive)
S=C(Nc1cccc(Br)c1)N1CCn2cccc2C1c1cccnc1 (configuration not stated) | 72.8% (active)
OC(CNCC1CCCO1)Cn1c2ccc(Br)cc2c2cc(Br)ccc21 (configuration not stated) | 55.2% (active)
O=C(CSc1ccc(-c2ccc(-n3cccn3)cc2)nn1)Nc1ccc([N+](=O)[O-])cc1 | -0.835% (inactive)
Cc1ccc2nc(SCC(=O)N3CC(C)OC(C)C3)nc(=O)n2c1 (configuration not stated) | -6.75% (inactive)
O=C(CC1SC(N2CCCC2)=NC1=O)Nc1ccc(C(=O)NCCc2ccc(F)cc2)cc1 (configuration not stated) | -6.73% (inactive)
CN1CCc2nc(SC(C(=O)O)c3ccccc3)c(C#N)c(-c3cccs3)c2C1 (configuration not stated) | 64.4% (active)
Cc1ccc(S(=O)(=O)N2CCC(C(=O)NCCC3=CCCCC3)CC2)cc1C | 8.76% (inactive)
O=C(NC1CCCCC1)C1CC(=O)N(CCc2ccccc2)C1 (configuration not stated) | -16.2% (inactive)
Cc1c(-c2ccccc2)nc(N)c(C#N)c1-c1cccs1 | 0.738% (inactive)
O=C(NC1CCN(Cc2ccccc2)CC1)c1ccc(Oc2cc(Cl)cc(Cl)c2)o1 | 44.9% (inactive)
Cc1ccc2nc(N(CCN(C)C)C(=O)C3=COCCO3)sc2c1 | 53% (inactive)
COCCNc1nc(-c2ccccc2)nc2c1oc1ccccc12 | 36.8% (inactive)
